# Source: PubChem BioAssay (Broad Institute)
# SR-BI DiI-HDL act: activators of SR-BI mediated HDL lipid uptake; 320,000 compounds, 0.096% hits; activation, % at 12.5 µM; CHO ldlA[mSR-BI] cells, DiI-HDL uptake fluorescence, 3 h; 100 = double the neutral-control signal;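 active = mean replicate activation of at least 60% and every replicate at or above 60%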
#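 Material: SR-BI-overexpressing, LDLR-lacking CHO cells | Dosing: Single compound concentration, delivered by pin transfer | Probe or stimulus: Labelled HDL, 10 µg/mL | Signal: Bottom-read cell fluorescence after medium removal, ex 550/em 595 nm | Schedule: 3 h, 37 °C | Evaluation: HDL uptake via cellular fluorescence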
# miR122 inh: blocks miR-122 activity in Huh7 sensor cells; 340,000 compounds, 0.3% hits; Huh7 miR-122 Renilla luciferase sensor, 48 h; neutral wells = 0, positive control = 100; AID 602342; activation (reporter increase), % at 12.5 µM;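 active = mean replicate activation score at least 90 and every replicate individually at or above 90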;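 also: higher luciferase means less miR-122 activity so hits act as miR-122 inhibitors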
# CAL PDZ FP-1: inhibitors of human CAL PDZ peptide binding; Q9HD26; purified CAL PDZ, TMR-peptide fluorescence polarization, 1 h; inhibition, % at 24.9 µM; 300,000 compounds, 0.92% hits; AID 602252;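 active = mean inhibition of at least 30% with at least half of replicates also reaching 30%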
# CAL PDZ FP-2: inhibitors of human CAL PDZ peptide binding. purified CAL PDZ, TMR-peptide fluorescence polarization, 1 h. inhibition, % at 20 µM. 330,000 compounds, 0.02% hits;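 active = highest replicate inhibition of at least 40%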
#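 Test system: tagged CAL PDZ domain / Buffer or medium: sodium phosphate/NaCl buffer pH 7.4 with TCEP, IgG, Thesit / Reagent: TMR-labelled reporter peptide T*-PRC34 bound in PDZ groove / Compound dosing: single point, 20 µM / Schedule: 1 h incubation at room temperature before polarization reading / Technique: fluorescence polarization (mP) / Benchmarks: unlabelled peptide, DMSO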
# ARNT-TACC3 inh: disruptors of human ARNT/TACC3 interaction | 390,000 compounds, 0.66% hits | inhibition, % at 9.99 µM | AID 623870 | Q9Y6A5 | AlphaScreen His-ARNT PAS-B/GST-TACC3 binding, luminescence; TACC3 fragment carries E629A point mutation;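 active = mean inhibition of replicates at least 50% and at least half of replicates each reaching 50%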
# SR-BI HDL uptake: mouse SR-BI HDL lipid transfer inhibition. Q61009. ldlA[mSR-BI] CHO cells, DiI-HDL uptake fluorescence, 3 h. inhibition, % at 12.5 µM. 320,000 compounds, 0.96% hits;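 active = mean replicate inhibition of at least 70% and a set share of replicates each scoring 70 or more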
# Target sequence (Q61009 whole entry, looked up): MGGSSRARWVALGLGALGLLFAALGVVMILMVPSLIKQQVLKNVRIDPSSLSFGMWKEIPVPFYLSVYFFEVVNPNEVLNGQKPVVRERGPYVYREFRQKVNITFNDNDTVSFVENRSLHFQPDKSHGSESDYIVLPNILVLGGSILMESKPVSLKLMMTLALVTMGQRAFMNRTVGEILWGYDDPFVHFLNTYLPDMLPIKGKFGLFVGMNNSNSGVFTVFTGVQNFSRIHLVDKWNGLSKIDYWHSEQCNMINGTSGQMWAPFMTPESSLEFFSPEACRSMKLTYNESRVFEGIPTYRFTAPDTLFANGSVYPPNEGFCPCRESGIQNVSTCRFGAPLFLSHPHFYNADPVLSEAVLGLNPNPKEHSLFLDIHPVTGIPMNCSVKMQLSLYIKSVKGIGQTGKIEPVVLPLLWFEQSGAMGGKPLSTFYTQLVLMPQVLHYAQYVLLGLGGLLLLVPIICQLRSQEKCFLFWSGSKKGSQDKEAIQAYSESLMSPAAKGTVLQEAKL
# AlphaScreen ctr: counter-screen for ARNT/TACC3 inhibitors: AlphaScreen artifacts. His-ARNT PASB-GST AlphaScreen artifact counter-screen, luminescence. AC50, µM (doses to about 68 µM). 1,200 compounds, 50% hits. shares compounds with ARNT-TACC3 inh;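 active = every separate test run was called active for a drop in luminescence, with AC50 within twice the top valid dose, actives reach about 71 µM in these data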
# Numbers stand for hits; . = inactive; ? = inconclusive; / = no result given; + = active, no number. An excerpt weighted towards active compounds, which were near 2.1% of everything screened.
SMILES,SR-BI DiI-HDL act,miR122 inh,CAL PDZ FP-1,CAL PDZ FP-2,ARNT-TACC3 inh,SR-BI HDL uptake,AlphaScreen ctr
O=C(CSc1cccc2cccnc12)N/N=C/c1ccncc1,.,/,/,.,62,.,.
C[C@H]1CCCCO[C@@H](CN(C)Cc2ccc(C(=O)O)cc2)[C@@H](C)CN([C@@H](C)CO)C(=O)c2cc(NS(=O)(=O)c3ccc(Cl)cc3)ccc2O1,/,.,/,/,.,/,/
COCC(=O)N(C)C[C@H]1Oc2cc(C#CC(C)C)ccc2S(=O)(=O)N([C@@H](C)CO)C[C@H]1C,/,.,/,/,.,/,/
O=S1(=O)N=C(N(CCO)/N=C/C=C/c2ccccc2)c2ccccc21,.,.,.,.,55.4,.,39.1µM
O=C1CCN(Cc2ccccc2)C(=O)N1,.,/,.,.,.,.,/
CON/C=C(\C=Nc1ccc(C(F)(F)F)cc1)c1ncc(C(F)(F)F)cc1Cl,.,.,.,.,.,.,/
Nc1cc2cccnc2cc1Cl,?,/,.,.,53.5,.,.
C[C@@H]1CN([C@H](C)CO)C(=O)c2cccc(NC(=O)c3ccncc3)c2O[C@@H]1CN(C)Cc1ccc(-c2ccccc2)cc1,/,.,/,/,+,/,.
CCN(CC)C(=O)Oc1ccc(Cl)c2cccnc12,.,.,.,.,.,.,/
CN1C(=O)c2cc(NC(=O)c3ccccc3)ccc2OC[C@H]2O[C@H](CC(=O)O)CC[C@H]21,/,.,/,/,.,/,/
O=C(Nc1ccc(Cl)c(Cl)c1)N[C@H]1CC[C@H](CCn2cc(C3CC3)nn2)O[C@H]1CO,/,/,/,/,.,/,/
Cc1ccc(S(=O)(=O)CCc2nnc(NC(=O)c3ccccn3)s2)cc1,.,.,.,.,73,.,34µM
O=C(NCCCn1ccnc1)c1cc2cc([N+](=O)[O-])ccc2oc1=O,.,/,.,.,53.5,.,.
Oc1cc(Nc2ccncc2)cc2cccnc12,.,/,.,.,73,.,7.9µM
COc1ccc(CCC(=O)NNC(=O)c2cc(Cl)ccc2OC)cc1OC,/,.,.,.,.,/,/
CNC[C@@H]1Oc2c(NS(=O)(=O)c3cccs3)cccc2C(=O)N([C@@H](C)CO)C[C@H]1C,/,.,/,/,+,/,.
CC(=O)Nc1cccc(Nc2nc(-c3ccccc3)nc3ccccc23)c1,.,/,/,.,.,.,/
Oc1cccc2c(-c3nn[nH]n3)ccnc12,.,.,.,.,67.9,.,10µM
COc1ccc(-c2nc(-c3ccccc3)c(-c3cc([N+](=O)[O-])ccc3C)[nH]2)cc1OC,.,.,.,.,.,.,/
O=C(Cc1ccccc1)NCC(=O)N1CCN(c2ccccc2F)CC1,.,.,.,.,.,.,/
COc1ccc(S(=O)(=O)N(C)C[C@H]2OCCCC[C@H](C)Oc3ccc(NC(=O)NC(C)C)cc3C(=O)N([C@@H](C)CO)C[C@H]2C)cc1,/,.,/,/,.,/,/
C=CCn1c(Cc2csc(N)n2)nnc1SCC(=O)Nc1ccc(C(=O)OCC)cc1,.,.,.,.,61.1,.,.
CCCN1C[C@@H](C)[C@H](OC)CN(C)C(=O)c2cc(NC(=O)c3cccc(F)c3)ccc2OC[C@H]1C,/,.,/,/,.,/,/
CC(C)c1ccc(O)c(NC(=O)c2ncn[nH]2)c1,.,.,.,.,31,.,.
CCOc1cc(/C=N/NC(N)=S)cc(Br)c1OCc1ccccc1C,.,.,.,.,.,.,/
COc1ccc(NC(=O)Nc2ccc3c(c2)C(=O)N([C@@H](C)CO)C[C@H](C)[C@H](CN(C)C(=O)Nc2ccc(OC)cc2)OCCCC[C@H](C)O3)cc1,/,.,/,/,.,/,/
Cc1[nH][nH]c(=O)c1C(c1ccc(O)c(Br)c1)c1c(C)[nH][nH]c1=O,.,/,.,.,33.1,.,.
COc1cc(Br)cc(/C=N/N(CCO)C2=NS(=O)(=O)c3ccccc32)c1OC,.,.,.,.,.,.,/
O=C(CSc1nnc(CNC(=O)c2ccc(F)cc2)o1)Nc1nccs1,.,.,.,.,63,.,.
